Measurements as given in ChEMBL document CHEMBL3808278, “Design, Synthesis, and Biological Evaluation of Imidazo[1,5-a]quinoline as Highly Potent Ligands of Central Benzodiazepine Receptors” (J Med Chem, 2016).
Active and inactive are the calls of the source. The calls are words filed in the database; no cut-off is given here.

Tests used:
[1] = Displacement of [3H]-flumazenil from central-type benzodiazepine receptor in bovine cortical membrane after 90 mins by liquid-phase scintillation beta-counting method; format: cell membranes, Bos taurus
In short: (§1)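 Competition binding against radiolabelled antagonist [3H]flumazenil in cortical membranes (bovine; human where listed); Ki reported as mean ± SEM of three independent determinations.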

Bos taurus = species: Bos taurus; experiment: Selectivity ratio, ratio of Ki for central-type benzodiazepine receptor in bovine cortical membrane to Ki for central-type benzodiazepine receptor in bovine cortical membrane in presence of 50 uM of GABA; format: cell membranes
Rattus norvegicus [2] = species: Rattus norvegicus; experiment: Antagonist activity at central-type benzodiazepine receptor in Sprague-Dawley rat cerebrocortical synaptoneurosomes assessed as decrease in 36Cl- flow after 10 secs by liquid-phase scintillation beta-counting method
[3] = Displacement of [3H]-flumazenil from central-type benzodiazepine receptor in human cortical membrane after 90 mins by liquid-phase scintillation beta-counting method; format: cell membranes; in short: as §1
Homo sapiens = species: Homo sapiens; experiment: Selectivity ratio, ratio of Ki for central-type benzodiazepine receptor in human cortical membrane to Ki for central-type benzodiazepine receptor in human cortical membrane in presence of 50 uM of GABA; format: cell membranes
Rattus norvegicus [4] = species: Rattus norvegicus; experiment: Partial inverse agonist activity at central-type benzodiazepine receptor in Sprague-Dawley rat cerebrocortical synaptoneurosomes assessed as decrease in 36Cl- flow after 10 secs by liquid-phase scintillation beta-counting method
Rattus norvegicus [5] = species: Rattus norvegicus; experiment: Partial agonist activity at central-type benzodiazepine receptor in Sprague-Dawley rat cerebrocortical synaptoneurosomes assessed as increase in 36Cl- influx after 10 secs by liquid-phase scintillation beta-counting method
[6] = Binding affinity to rat cortical membrane central-type benzodiazepine receptor measured after 90 mins by liquid-phase scintillation beta-counting method
Rattus norvegicus [7] = species: Rattus norvegicus; experiment: Selectivity ratio, ratio of Ki for central-type benzodiazepine receptor in rat cortical membrane to Ki for central-type benzodiazepine receptor in rat cortical membrane in presence of 50 uM of GABA; format: cell membranes
In short: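 GABA ratio is Ki without GABA divided by Ki with 50 µM GABA, from [3H]flumazenil competition binding in cortical membranes. Per the table footnote, ratio values were obtained in rat cortical membranes.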

Brain [8] = experiment: Neuroprotective activity against oxygen-glucose deprivation and reoxygenation-induced injury in Sprague-Dawley rat brain cortical slices assessed as maximum recovery in LDH release at 5 uM treated during 90 mins of reperfusion phase measured after 90 mins by spetrophotometric method; format: functional
In short: (§2)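 Rat brain cortical slices in ACSF underwent 30 min oxygen/glucose deprivation, then 90 min reoxygenated ACSF (reperfusion). Controls were kept 120 min in ACSF. Compounds (0.1–100 µM) were added only during reperfusion, and LDH release was measured. Data are means ± SEM of at least 4 experiments, analysed by ANOVA with Dunnett post test. The effective concentration is that giving the largest reduction, and recovery is the % reversion at that concentration.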

Rattus norvegicus [9] = species: Rattus norvegicus; experiment: Inverse agonist activity at central-type benzodiazepine receptor in Sprague-Dawley rat cerebrocortical synaptoneurosomes assessed as decrease in 36Cl- flow after 10 secs by liquid-phase scintillation beta-counting method
Brain [10] = experiment: Neuroprotective activity against oxygen-glucose deprivation and reoxygenation-induced injury in Sprague-Dawley rat brain cortical slices assessed as maximum recovery in LDH release at 50 uM treated during 90 mins of reperfusion phase measured after 90 mins by spetrophotometric method; format: functional; in short: as §2
Mus musculus [11] = experiment: Neurotoxicity in mouse assessed as effect on neurological and muscular abilities at 10 mg/kg, po after 30 mins by Hole-Board test; format: toxicity, organism-based; details: in vivo, 0.5 h
In short: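 Hole-board test 30 min after oral dosing at 10 mg kg-1 counted movements (motor activity) and head inspections (exploratory activity). Values are mean ± SEM of at least 10 mice, compared with vehicle controls.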

Mus musculus [12] = species: Mus musculus; experiment: Myorelaxant effect in mouse assessed as effect on motor coordination after 30 mins by rotarad test; format: organism-based; details: in vivo, 0.5 h
In short: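 Rota-rod test of motor coordination in mice, with compounds given per os 30 min before testing. Values are mean ± SEM of at least 10 mice.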

Mus musculus [13] = experiment: Antiamnestic activity in mouse assessed as prevention of scopalamine-induced amnesia at 10 mg/kg, po administered 30 mins before test by passive avoidance test; format: functional, organism-based
In short: (§3)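 Passive avoidance in mice: compounds were given per os 30 min before the test, and scopolamine 1.5 mg kg-1 i.p. immediately after the punishment. Read-out was time recorded during the retention session. Values are mean ± SEM of at least 10 mice, compared with vehicle-treated animals.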

Mus musculus [14] = experiment: Anxiolytic activity against mouse assessed as increase in time spent in light box at 10 mg/kg, po administered 30 mins before test by light-dark box test; format: functional, organism-based
In short: (§4)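 Light-dark box in mice measured time in the light compartment. Compounds were given per os 30 min before testing, and diazepam 1 mg kg-1 subcutaneously as reference. Values are mean ± SEM of at least 10 mice, compared with vehicle-treated animals.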

Mus musculus [15] = experiment: Anxiolytic activity in mouse assessed as increase in time spent in light box at 1 mg/kg, po administered 30 mins before test by light-dark box test; format: functional, organism-based; in short: as §4
Mus musculus [16] = experiment: Antiamnestic activity in scopolamine induced mouse amnesia model assessed as time of retention session in light box at 30 mg/kg, po administered 30 mins before test by passive avoidance test (reference value: 44.8 +/- 8.1 secs); format: functional; in short: as §3
Mus musculus [17] = experiment: Anxiolytic activity in mouse assessed as time spent in light box at 10 mg/kg, po administered 30 mins before test by light-dark box test; format: functional; in short: as §4
Mus musculus [18] = experiment: Antiamnestic activity in scopolamine induced mouse amnesia model assessed as time spent in light box at 1 mg/kg, po administered 30 mins before test by passive avoidance test; format: functional, organism-based; in short: as §3

| SMILES | Ki [1] | Ratio Ki (Bos taurus) | Antagonist activity (Rattus norvegicus [2]) | other results |
| --- | --- | --- | --- | --- |
| CCCc1c(C(=O)N(CC)CC)c2ccccc2n2cnc(C(=O)OC(C)(C)C)c12 | 2870 nM | 1.1 |  |  |
| CN(Cc1ccccc1)C(=O)c1cc2c(C(=O)OC(C)(C)C)ncn2c2ccccc12 | 14 nM | 0.98 | Active |  |
| CCOC(=O)c1ncn2c1CN(C)C(=O)c1cc(F)ccc1-2 [FLUMAZENIL] | 1.9 nM | 1.03 |  | Ki [3]: 2 nM; Ratio Ki (Homo sapiens): 1.02; Activity (Rattus norvegicus [4]): Active |
| CC(=O)N1Cc2c(C(=O)OC(C)(C)C)ncn2-c2ccc(F)cc21 | 1 nM | 1 | Active | Ki [3]: 2 nM; Ratio Ki (Homo sapiens): 1; Activity (Rattus norvegicus [5]): Active |
| CCOC(=O)c1cc2c(cn1)[nH]c1ccccc12 |  |  |  | Activity (Rattus norvegicus [4]): Active |
| CCCN(CCC)C(=O)c1cc2c(C(=O)OCC)ncn2c2ccccc12 | 0.91 nM | 1 | Active |  |
| CCCc1c(C(=O)N(CCC)CCC)c2ccccc2n2cnc(C(=O)OCC)c12 | 34 nM | 1.1 | Active |  |
| CCOC(=O)c1ncn2c1cc(C(=O)N(C)Cc1ccccc1)c1cc(C#C[Si](C)(C)C)ccc12 |  |  | Active | Ki [6]: 510 nM; Ratio Ki (Rattus norvegicus [7]): 0.99 |
| CN(C)C(=O)c1ncn2c1cc(-c1ccccc1)c1ccccc12 | 3520 nM | 1.44 |  | Activity (Rattus norvegicus [5]): Active |
| CCOC(=O)c1ncn2c1c(CO)c(-c1ccccc1)c1ccccc12 | 1.8 nM | 1.18 |  | Ki [3]: 2 nM; Activity (Rattus norvegicus [5]): Active; Activity (Brain [8]): 39.5% |
| CCOC(=O)c1ncn2c1c(C)c(C(=O)N(C)Cc1ccccc1)c1ccccc12 | 6.5 nM | 1.1 | Active |  |
| CCOC(=O)c1ncn2c1cc(C(=O)N(C)Cc1ccccc1)c1cc(Br)ccc12 |  |  | Active | Ki [6]: 24 nM; Ratio Ki (Rattus norvegicus [7]): 0.9 |
| CCOC(=O)c1ncn2c1CN(C(C)=O)c1ccccc1-2 | 25 nM | 0.9 | Active | Ki [3]: 33 nM |
| CC(C)(C)OC(=O)c1ncn2c1cc(-c1ccccc1)c1ccccc12 | 55 nM | 0.8 |  | Activity (Rattus norvegicus [9]): Active |
| CCOC(=O)c1ncn2c1CN(C(C)=O)c1cc(F)ccc1-2 | 2.2 nM | 0.75 |  | Ki [3]: 2.7 nM; Ratio Ki (Homo sapiens): 0.95; Activity (Rattus norvegicus [5]): Active; Activity (Rattus norvegicus [4]): Active |
| CCOC(=O)c1ncn2c1c(C)c(C(=O)O)c1ccccc12 | 105 nM | 1.2 |  | Activity (Rattus norvegicus [5]): Active |
| CCOC(=O)Cc1c(-c2ccccc2)c2ccccc2n2cnc(C(=O)OCC)c12 | 3.8 nM | 0.72 |  | Activity (Rattus norvegicus [9]): Active |
| CCOC(=O)c1ncn2c1cc(C(=O)N1CCN(C)CC1)c1ccccc12 | 55 nM | 1 | Active |  |
| CCOC(=O)c1ncn2c1c(C(=O)OCC)c(-c1ccccc1)c1ccccc12 | 2190 nM | 0.66 |  | Activity (Rattus norvegicus [9]): Active |
| CCOC(=O)c1ncn2c1cc(C(=O)N(C)Cc1ccccc1)c1cc(F)ccc12 | 5.7 nM | 0.8 |  | Activity (Rattus norvegicus [9]): Active |

| SMILES | Ki [1] | Ratio Ki (Bos taurus) | Antagonist activity (Rattus norvegicus [2]) | other results |
| --- | --- | --- | --- | --- |
| CCCN(CCC)C(=O)c1c(CC)c2c(C(=O)OCC)ncn2c2ccccc12 | 2.5 nM | 1.5 |  | Activity (Rattus norvegicus [5]): Active; Activity (Brain [10]): 44.3%; Activity (Mus musculus [11]): Non-toxic; Activity (Mus musculus [12]): Non-toxic; Activity (Mus musculus [13]): Active; Activity (Mus musculus [14]): Active |
| CN(Cc1ccccc1)C(=O)c1ncn2c1cc(-c1ccccc1)c1ccccc12 | 449 nM | 0.92 | Active |  |
| CCCc1c(C(=O)N(CC)CC)c2ccccc2n2cnc(C(=O)OCC)c12 | 169 nM | 0.9 |  |  |
| CCOC(=O)c1ncn2c1cc(C(=O)N(C)Cc1ccccc1)c1ccccc12 | 20 nM | 0.52 |  | Activity (Rattus norvegicus [9]): Active |
| C#Cc1ccc2c(c1)c(C(=O)N(C)Cc1ccccc1)cc1c(C(=O)OCC)ncn12 |  |  | Active | Ki [6]: 161 nM; Ratio Ki (Rattus norvegicus [7]): 0.95 |
| CC(=O)N1Cc2c(C(=O)OC(C)(C)C)ncn2-c2ccccc21 | 7.3 nM | 0.98 | Active | Ki [3]: 7.7 nM; Ratio Ki (Homo sapiens): 1.04 |
| CN1C(=O)CN=C(c2ccccc2F)c2cc([N+](=O)[O-])ccc21 [FLUNITRAZEPAM] | 5.2 nM | 1.68 |  | Ki [3]: 6.4 nM; Ratio Ki (Homo sapiens): 1.61; Activity (Rattus norvegicus [4]): Active |
| CCCN(CCC)C(=O)c1c(C)c2c(C(=O)OC(C)(C)C)ncn2c2ccccc12 | 1 nM | 1.1 | Active | Activity (Mus musculus [11]): Non-toxic; Activity (Mus musculus [12]): Non-toxic; Activity (Mus musculus [13]): Active; Activity (Mus musculus [14]): Active; Activity (Mus musculus [15]): Active |
| CCOC(=O)c1ncn2c1c1c(c3ccccc32)CCC1 | 18 nM | 1.3 |  |  |
| CCOC(=O)c1ncn2c1cc(C(=O)N(C)C)c1ccccc12 | 8.2 nM | 1.3 |  | Activity (Rattus norvegicus [5]): Active; Activity (Mus musculus [11]): Non-toxic; Activity (Mus musculus [12]): Non-toxic; Activity (Mus musculus [16]): inactive; Activity (Mus musculus [14]): Active |
| CCCN(CCC)C(=O)c1cc2c(C(=O)OC(C)(C)C)ncn2c2ccccc12 | 1.2 nM | 1.1 | Active |  |
| CCCN(CCC)C(=O)c1c(CC)c2c(C(=O)OC(C)(C)C)ncn2c2ccccc12 | 5.6 nM | 1.4 |  | Activity (Rattus norvegicus [5]): Active; Activity (Brain [8]): 44.4%; Time (Mus musculus [17]): 172.5 s; Activity (Mus musculus [11]): Non-toxic; Activity (Mus musculus [12]): Non-toxic; Activity (Mus musculus [13]): Active; Activity (Mus musculus [18]): Active |
| CN(C)C(=O)c1cc2c(C(=O)OC(C)(C)C)ncn2c2ccccc12 | 11 nM | 1.6 |  | Activity (Rattus norvegicus [5]): Active |
| CCCCN(C)C(=O)c1cc2c(C(=O)OCC)ncn2c2ccccc12 | 1.9 nM | 0.76 |  | Activity (Rattus norvegicus [9]): Active; Activity (Mus musculus [11]): Non-toxic; Activity (Mus musculus [12]): Non-toxic; Activity (Mus musculus [13]): Active; Activity (Mus musculus [14]): Active |
| CCCc1c(C(=O)N(CCC)CCC)c2ccccc2n2cnc(C(=O)OC(C)(C)C)c12 | 1440 nM | 1 | Active |  |
| Cc1c(-c2ccccc2)c2ccccc2n2cnc(C(=O)OC(C)(C)C)c12 | 10 nM | 1 | Active |  |
| C#CCN(C)C(=O)c1c(C)c2c(C(=O)OCC)ncn2c2ccccc12 | 1.2 nM | 1 | Active |  |
| CCOC(=O)c1ncn2c1cc(-c1ccccc1)c1ccccc12 | 42 nM | 0.9 | Active |  |
| CCOC(=O)c1ncn2c1c(C)c(C(=O)OC(C)(C)C)c1ccccc12 | 1 nM | 1.4 |  | Activity (Rattus norvegicus [5]): Active |
